For one test, the system named is Candida tropicalis. The test is described as follows: Antifungal activity against Candida tropicalis after 24 hrs. Format: functional. The gist of the method:
(§1)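 MIC measured by broth dilution per NCCLS recommendations. Compounds were dissolved in DMSO in growth medium, inoculated and incubated at 35 °C. MIC80 is the first well with approximately 80% lower growth than the drug-free well. Values are the mean of three replicate tests.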

The subject of another test is Pichia kudriavzevii. The test is described as follows: Antifungal activity against Candida krusei after 5 to 7 days. Format: functional. The gist of the method:
as §1

Test [1] deals with Candida albicans. In words: Antifungal activity against Candida albicans SC5314 after 24 hrs. Format: functional. The note with it: SC5314, 24 h. The method in brief:
(§2)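 Broth dilution MIC per NCCLS recommendations. Compounds were dissolved in DMSO in growth medium, then inoculated and incubated at 35 °C, with growth read at 24 h for C. albicans. MIC80 is the first well showing about 80% growth reduction versus the drug-free well. Values are the mean of three replicate tests.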

In the next test the test system is Aspergillus fumigatus. In words: Antifungal activity against Aspergillus fumigatus after 5 to 7 days. It is filed as functional. The method in brief:
(§3)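 Filamentous fungi were tested by broth dilution following NCCLS recommendations. Compounds were dissolved in DMSO in growth medium, inoculated and incubated at 35 °C, with MIC80 read after 5–7 days. MIC80 is the first well with approximately 80% growth reduction relative to the drug-free well. Results are the mean of three replicates.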

A further test has as its system Nannizzia gypsea. In words: Antifungal activity against Microsporum gypseum after 5 to 7 days. It is filed as functional. The method in brief: as §3
In test [2] the test system is Candida albicans. In words: Antifungal activity against Candida albicans SC5314 infected in ICR mouse assessed as increase in host survival at 1 mg/kg, po qd for 7 days starting from 2 hrs post infection measured up to 20 days. It is filed as functional, organism-based. The method in brief:
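Male ICR mice (18–22 g, ten per group) were immunosuppressed with intraperitoneal cyclophosphamide 100 mg/kg once daily for 3 days. They were then infected with 0.4 ml of […] C. albicans SC5314. Oral dosing in 0.5% carboxymethylcellulose suspension began 2 h post-infection, with vehicle-only controls. Read-out was mean survival days over 20 days.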

The next test deals with Nakaseomyces glabratus. In words: Antifungal activity against Candida glabrata after 5 to 7 days. Format: functional.
Test [3] concerns Candida albicans. In words: Antifungal activity against Candida albicans SCY0109 after 24 hrs. Format: functional. Conditions: SCY0109, 24 h. The method in brief: as §2
Another test relates to Candida parapsilosis. The test is described as follows: Antifungal activity against Candida parapsilosis after 5 to 7 days. Format: functional. Conditions: Lodderomyces parapsilosis.
The subject of another test is Cryptococcus neoformans. In words: Antifungal activity against Cryptococcus neoformans after 72 hrs. Format: functional. The method in brief:
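NCCLS-based broth dilution against C. neoformans. Test agents were in DMSO in growth medium, inoculated and held at 35 °C, and MIC80 was read at 72 h. MIC80 is the first well with roughly 80% less growth than the drug-free well. Each value averages three replicate tests.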

A further test concerns Trichophyton rubrum. The test is described as follows: Antifungal activity against Trichophyton rubrum after 5 to 7 days. It is filed as functional. The method in brief: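 Broth dilution per NCCLS recommendations against an ATCC strain; compounds dissolved in DMSO in growth medium; incubated at 35 °C. MIC80 is the first well with about 80% growth reduction versus the drug-free well, read at 5–7 days for filamentous fungi. Values are the mean of three replicate tests.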

In brackets after ≈: the same amount, converted by molar mass. Activity calls are given as the source filed them. The rule behind the calls is not given here. Where only a bound is given, the exact number is not on record here.

In general, MIC80 refers to an inhibitory concentration at the 80% level, which refers to growth in some studies and to a panel of isolates in others. The low end stands for higher susceptibility, the high end for lower susceptibility. Regarding `OC(Cn1cncn1)(Cn1cncn1)c1ccc(F)cc1F` [FLUCONAZOLE], the MIC80 in the test on Candida tropicalis is 32 µg/mL (≈ 104 µM); against Pichia kudriavzevii it was 32 µg/mL (≈ 104 µM); against Candida albicans [1], 1 µg/mL (≈ 3.27 µM); against Aspergillus fumigatus it was > 64 µg/mL; against Nannizzia gypsea, 8 µg/mL (≈ 26.1 µM); in the test on Nakaseomyces glabratus, 1 µg/mL (≈ 3.27 µM). Moreover, the MIC80 came to 0.25 µg/mL (≈ 0.816 µM) in the test on Candida albicans [3], 0.5 µg/mL (≈ 1.63 µM) in the test on Candida parapsilosis, 2 µg/mL (≈ 6.53 µM) against Cryptococcus neoformans and 1 µg/mL (≈ 3.27 µM) with Trichophyton rubrum. In addition, the result with Candida albicans [2] was Active.

For the compound `C[C@@H](N1CCOCC1)[C@](O)(Cn1cncn1)c1ccc(F)cc1F`, the MIC80 with Candida tropicalis came to 0.5 µg/mL (≈ 1.48 µM); against Pichia kudriavzevii, 0.5 µg/mL (≈ 1.48 µM); with Candida albicans [1] it was 0.0312 µg/mL (≈ 0.0924 µM); with Aspergillus fumigatus, 0.125 µg/mL (≈ 0.369 µM); against Nannizzia gypsea it was 0.0625 µg/mL (≈ 0.185 µM); with Nakaseomyces glabratus it was 0.0312 µg/mL (≈ 0.0924 µM). The MIC80 in the test on Candida albicans [3] stood at 0.0156 µg/mL (≈ 0.0461 µM); against Candida parapsilosis it was 0.0625 µg/mL (≈ 0.185 µM); with Cryptococcus neoformans, 0.0156 µg/mL (≈ 0.0461 µM); in the test on Trichophyton rubrum it was 0.0625 µg/mL (≈ 0.185 µM). Also, in the test on Candida albicans [2], the result was Active.
